# Hits are enriched below; roughly 3.3% of the tested compounds scored in any of these assays.
# rCAG RNA binder: r(CAG) repeat RNA binding | TO-PRO-1 dye displacement fluorescence | inhibition, % at 3 µM | 1.3% of 370,000 active;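 active = inhibition above the plate cutoff, the mean of all test compounds on that plate plus 3 SD, cut at about 35% in these data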;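 also: higher means more dye released from RNA so lower well fluorescence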
# SIAE primary: blocks human sialic acid acetylesterase; Q9HAT2; SIAE FP-Rh probe binding, fluorescence polarization; inhibition, % at 9.66 µM; 0.69% of 370,000 active;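 active = inhibition above a cutoff: mean of compounds within the control limits plus 3 SD of those, cut at about 17% in these data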
# Target sequence (Q9HAT2 whole entry, looked up): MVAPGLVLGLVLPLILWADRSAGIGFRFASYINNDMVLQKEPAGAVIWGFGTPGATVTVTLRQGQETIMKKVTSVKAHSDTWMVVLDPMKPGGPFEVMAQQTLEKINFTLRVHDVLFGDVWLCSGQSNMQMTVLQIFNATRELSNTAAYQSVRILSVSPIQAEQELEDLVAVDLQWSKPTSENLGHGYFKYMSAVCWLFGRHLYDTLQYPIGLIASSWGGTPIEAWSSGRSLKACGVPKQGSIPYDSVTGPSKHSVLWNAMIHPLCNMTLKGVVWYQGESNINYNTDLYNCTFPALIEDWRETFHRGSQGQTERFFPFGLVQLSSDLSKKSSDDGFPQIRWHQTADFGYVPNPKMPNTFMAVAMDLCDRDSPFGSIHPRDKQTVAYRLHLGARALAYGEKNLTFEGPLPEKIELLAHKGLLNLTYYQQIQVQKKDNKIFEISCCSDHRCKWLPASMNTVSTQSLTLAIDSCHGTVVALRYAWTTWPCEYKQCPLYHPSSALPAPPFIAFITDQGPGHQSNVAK
# PRMT1 FP inh: inhibitors of human PRMT1; Q99873; recombinant PRMT1, activity-based probe fluorescence polarization; inhibition, % at 2.79 µM; 1.3% of 370,000 active; AID 652257;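 active = inhibition above about 21% made by adding two undisclosed values, limit read from the data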
# ABHD4 inh: ABHD4 (mouse) inhibition, primary FP screen; Q8VD66; purified mABHD4, FP-Rh probe fluorescence polarization; inhibition, % at 8.92 µM; 0.54% of 370,000 active; AID 720543;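 active = inhibition exceeding the mean over every tested compound plus 3 SD, cut at about 30% in these data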
#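 Assay system: Wild-type mouse ABHD4 protein | Medium: HEPES pH 7.0 buffer, 150 mM NaCl, 0.01% Pluronic F-127 | Incubation: Enzyme–compound pre-incubation 45 min, then probe 60 min, both 25 °C | Technique: Fluorescence polarization with parallel and perpendicular emission, 525/598 nm | Evaluation: % inhibition of FP-Rh probe binding versus controls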
# HTRA1 inhibitor: inhibitors of human serine peptidase HTRA1. inhibition, % at 5.96 µM. Q92743. 0.5% of 340,000 active. recombinant HTRA1, FP-rhodamine activity-based probe, fluorescence polarization; in the data active = inhibition above about 36%
# rCAG bind conf: r(CAG) RNA repeat binding, confirmation; shares compounds with rCAG RNA binder; TO-PRO-1 dye displacement fluorescence; inhibition, % at 3 µM; 70% of 4,300 active; AID 652065;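 active = inhibition above a per-plate cutoff, the mean inhibition of sample wells plus 3 SD, cut at about 35% in these data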;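 also: loss of TO-PRO-1 fluorescence as compound displaces dye from 1x1 AA loop RNA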
# DNA CAG counter: DNA CAG dye complex inhibition counter-screen. shares compounds with rCAG RNA binder. d(CAG) DNA oligo TO-PRO-1 dye displacement, fluorescence. 94% of 4,300 active. inhibition, % at 3 µM. AID 652068;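 active = inhibition above its plate's cutoff, the mean test-well inhibition plus 3 SD, cut at about 4.8% in these data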;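 also: hits displace the dye from DNA and so lower well fluorescence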
# DNA CAG DR: counter-screen for rCAG binders: inhibitors of DNA CAG TO-PRO-1 complex | shares compounds with rCAG RNA binder | DNA CAG/GTC duplex TO-PRO-1 dye displacement fluorescence | IC50, µM | 20% of 250 active; in the data active = IC50 below about 10 µM
# Numbers stand for hits; 0 = inactive; - = not tested or not shown.
SMILES,rCAG RNA binder,SIAE primary,PRMT1 FP inh,ABHD4 inh,HTRA1 inhibitor,rCAG bind conf,DNA CAG counter,others
O=C1OC(c2cccs2)=N/C1=C\c1ccc(-c2cccc(Cl)c2)o1,49,0,0,0,0,40,12,DNA CAG DR=0
CCOC(=O)N1CCN(c2cc(C)c(C(C)=O)cc2F)CC1,0,0,0,0,0,-,-,
Cc1cc(S(=O)(=O)NC(=O)[C@H]2O[C@@H](n3ccc(=O)[nH]c3=O)[C@H](O)[C@@H]2O)ccc1Br,0,0,0,0,-,-,-,
CCOc1cc2c3c(c1)C1(OCCO1)C(=O)N3C(C)(C)CC2C (stereo unspecified),0,0,0,0,0,-,-,
O=C(Nc1ccc(Cl)c(Cl)c1)Nc1ccccc1C(=O)O,61.0,0,0,0,0,50.8,10.6,DNA CAG DR=0
COC(CN(C)S(=O)(=O)c1cc2c3c(c1)CCC(=O)N3CCC2)OC,0,0,0,0,0,-,-,
Cc1ccc(S(=O)(=O)C(C#N)c2nc3ccccc3nc2OCCO)cc1 (stereo unspecified),62.0,0,0,0,0,51.5,15.2,
CSc1nc2c(C)c(C)c(C)c(C)c2[nH]1,0,0,0,0,0,-,-,
COc1ccc(Nc2nc(-c3sc(N)nc3C)cs2)cc1,0,0,0,0,0,-,-,
CCCCCCCCN1C(=O)[C@@H](CC(=O)NCCCOCCCC)C[C@@]2(C(=O)OC)C1=C[C@H](C(C)(C)C)O[C@@H]2C,0,0,0,0,-,-,-,
COc1ccc(N2C(=O)c3n[nH]c(C)c3C2c2cccc(C(F)(F)F)c2)cc1 (stereo unspecified),0,0,0,0,-,-,-,
CCOc1ccc(NC(=O)CC2C(=O)N(CC)C(=S)N2NC(=O)c2ccncc2)cc1 (stereo unspecified),0,0,0,0,0,-,-,
O=C(CCCN1CCOCC1)c1ccc2c(c1)OCCO2,0,0,0,0,0,-,-,
Cc1cc(Oc2ccc(Cl)cc2)nc(-c2ccccn2)n1,88,0,0,0,0,0,0,
COc1ccc(S(=O)(=O)N2CCCCC2)cc1NS(=O)(=O)c1ccc(CNC(C)=O)cc1,0,0,0,0,0,-,-,
COc1cc([N+](=O)[O-])ccc1NC(=S)NNC(=O)c1ccc2c(c1)OCO2,64.3,0,0,0,0,57.5,15.6,
O=S(=O)(Nc1nc(-c2ccccc2)cs1)c1cccc(C(F)(F)F)c1,78,0,0,0,0,57,22,
CC(C)(C)c1ccc(OCC(=O)Nc2ccc(C(=O)Nc3ccccc3C(=O)O)cc2)cc1,42.6,0,0,0,0,88.2,67.3,
CC(=O)c1cccc(NC(=O)C(OC(=O)c2ccccc2NS(=O)(=O)c2cccs2)c2ccccc2)c1 (stereo unspecified),42.7,0,0,0,0,36.2,17.4,
CCCC(=O)NC(c1ccc(N(C)C)cc1)c1ccc2cccnc2c1O (stereo unspecified),0,0,0,0,0,-,-,
COc1cccc(C(=O)Nc2cccc(C(=O)NC3=NN(c4c(Cl)cc(Cl)cc4Cl)C(=O)C3)c2)c1,56,0,0,0,0,48,17,
COc1cccc(CN2CCNC(=O)C2CC(=O)NCc2cn3cccc(C)c3n2)c1OC (stereo unspecified),0,0,0,0,0,-,-,
COc1ccc(S(=O)(=O)Nc2cccc(F)c2C)cc1C(=O)N1CCOCC1,0,0,0,0,0,-,-,
Cc1cc(NS(=O)(=O)c2ccc(NC(=O)CCCOc3ccc(Cl)cc3)cc2)no1,50,0,0,0,0,0,10,
CCOC(=O)c1c(C)[nH]c(C)c1C(=O)CSc1nc2ccccc2[nH]1,0,0,0,0,0,-,-,
SMILES,rCAG RNA binder,SIAE primary,PRMT1 FP inh,ABHD4 inh,HTRA1 inhibitor,rCAG bind conf,DNA CAG counter,others
CC(C)CNC(=O)C1Nc2ccc(C(F)(F)F)cc2C2C=CCC12 (stereo unspecified),0,0,0,0,0,-,-,
O=C(Nc1sc2c(c1C(=O)O)CCC2)c1cccc(Cl)c1,74.2,0,0,0,0,53.2,15.5,
CCOC(=O)c1sc(NS(=O)(=O)c2cc(C)ccc2C)nc1C,44,0,0,0,0,0,7.7,
CC(=O)NCCc1nc2ccccc2n1Cc1cccc(C)c1,0,0,0,0,0,-,-,
CCOC(=O)Cc1nnc(NC(=O)CSc2nc3ccccc3[nH]2)s1,0,0,0,0,0,-,-,
O=C(CCCN1C(=O)/C(=C/c2ccccc2)SC1=S)Nc1ccc(C(=O)O)c(O)c1,82.9,0,0,0,0,80.5,35.8,
CCOC(=O)CSC1=C(C#N)C(c2ccccc2F)C(C(C)=O)=C(C)N1 (stereo unspecified),0,0,0,0,0,-,-,
O=C(C1CC1)N1CCC(C(O)(c2ccccc2)c2ccccc2)CC1,0,0,0,0,0,-,-,
CC(=O)Oc1ccc(-c2csnn2)cc1,0,0,0,0,0,-,-,
COc1ccccc1OCC(=O)Nc1ccc(C(=O)Nc2ccccc2C(=O)O)cc1,58.1,0,0,0,0,64.7,22.8,
CCCOc1ccc(C(CC(=O)O)NC(=O)c2sc3ccccc3c2Cl)cc1 (stereo unspecified),53,0,0,0,0,42,9.9,
CC1=C/C(=C(\c2cc(C)c(O)c(Br)c2)c2ccccc2S(=O)(=O)O)C=C(Br)C1=O,49,0,0,0,0,0,9.3,
CCN1CCN(S(=O)(=O)c2ccc(Cl)c(C(=O)NCc3ccco3)c2)CC1,0,0,0,0,0,-,-,
COC(=O)c1cc(NS(=O)(=O)c2ccc(N3CCC(C)CC3)c([N+](=O)[O-])c2)cc(C(=O)OC)c1,55.3,0,0,0,0,59.7,18.7,
CCOC(=O)c1c(NC(=O)/C=C/C(=O)O)sc(C)c1-c1ccc(C(C)(C)C)cc1,80.2,0,0,0,0,73.2,34.5,DNA CAG DR=7.62
COc1cccc(NC(=O)CSc2nc3c(oc4ccccc43)c(=O)[nH]2)c1,54,0,0,0,0,45,15,
O=C(O)c1cc(N=Cc2c(O)c3ccccc3oc2=O)ccc1O,38,0,0,0,0,0,0,
O=C(CSc1nnc(COc2ccc(Cl)cc2Cl)o1)Nc1ccccn1,0,0,0,0,0,-,-,
N#Cc1cccc(CNCC(=O)N2CCC3(CC2)OCCO3)c1,0,0,0,0,-,-,-,
CCN(CC)c1nc(N)c2c(N)n(-c3ccccc3C)c(=S)c(C#N)c2c1C#N,98,0,0,0,0,93,69,
